This is an account of results in ChEMBL document CHEMBL3351863, “Optimization of 2-phenyl-pyrimidine-4-carboxamides towards potent, orally bioavailable and selective P2Y(12) antagonists for inhibition of platelet aggregation” (Bioorg Med Chem Lett, 2014).

A value given as a limit tells only on which side of the number the result lay.

The target in one series is P2Y purinoceptor 12 (Homo sapiens, UniProt Q9H244). Description: Displacement of [3H]-2-methyl-thio-adenosine 5'-diphosphate from human recombinant P2Y12 expressed in CHO cell membranes by scintillation counting method. In a few lines:
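CHO cells expressing recombinant P2Y₁₂ receptors, incubated with tritium-labeled 2-methyl-thio-adenosine 5'-diphosphate plus test compound; IC₅₀ from displacement curves, each point in triplicate; reference compound run with every compound set, and set re-analyzed if its IC₅₀ fell outside pre-set 95% confidence interval.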
(In a radioligand displacement assay an active substance lowers the binding of a labelled ligand.)

The nature of series [1]: Solubility in basic pH. In kind it is physicochemical.
For series [2], the system named is Liver microsome. Description: Metabolic stability assay in human liver microsomes assessed as parent drug disappearance at 1 uM after 20 mins by HPLC and mass spectrometry method. In kind it is ADME. For orientation: Microsomes from liver hold many membrane-bound enzymes, among them those of drug oxidation.
For series [3], the system named is Platelet. Description: Inhibition of ADP-induced platelet aggregation in human platelet rich plasma assessed as remaining activity at 500 nM by in-vitro light transmission aggregometry assay. In kind it is functional. The essentials:
(§1)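 Light transmission aggregometry in human platelet-rich plasma; compound incubated, aggregation triggered with 3 µM ADP; remaining activity (RA) recorded at a single compound level (1000, 500 or 100 nM).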

For another series, the target named is Cytochrome P450 2C9 (Homo sapiens, UniProt P11712). Description: Inhibition of CYP2C9 in human liver microsomes assessed as reduction in diclofenac 4'-hydroxylation. In kind it is ADME.
Chain of Cytochrome P450 2C9 (P11712 whole entry): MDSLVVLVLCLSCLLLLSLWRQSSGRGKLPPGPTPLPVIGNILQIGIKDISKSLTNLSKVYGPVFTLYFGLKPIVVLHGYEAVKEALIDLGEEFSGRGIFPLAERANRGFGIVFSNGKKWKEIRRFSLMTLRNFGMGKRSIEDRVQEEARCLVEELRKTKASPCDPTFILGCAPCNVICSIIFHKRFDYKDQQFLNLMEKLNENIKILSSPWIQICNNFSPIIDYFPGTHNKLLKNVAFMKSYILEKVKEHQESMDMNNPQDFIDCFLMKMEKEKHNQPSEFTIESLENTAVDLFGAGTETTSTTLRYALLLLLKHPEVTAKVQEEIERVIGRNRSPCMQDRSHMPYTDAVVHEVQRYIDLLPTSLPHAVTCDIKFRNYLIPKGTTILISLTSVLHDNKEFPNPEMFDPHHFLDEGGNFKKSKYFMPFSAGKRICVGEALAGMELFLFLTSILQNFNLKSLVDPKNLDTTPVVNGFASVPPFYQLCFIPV
Series [4] can be described thus: Potency shift, ratio of IC50 for inhibition of ADP-induced platelet aggregation in human platelet rich plasma to IC50 for displacement of [3H]-2-methyl-thio-adenosine 5'-diphosphate from human recombinant P2Y12 expressed in CHO cell membranes.
A short description of series [5]: Solubility in neutral pH. In kind it is physicochemical.
Series [6] relates to Platelet. As to the kind of experiment: Inhibition of ADP-induced platelet aggregation in human platelet rich plasma assessed as remaining activity at 1000 nM by in-vitro light transmission aggregometry assay. It counts as functional. In a few lines:
as §1

Series [7] has as its system Platelet. As to the kind of experiment: Inhibition of ADP-induced platelet aggregation in human platelet rich plasma by in-vitro light transmission aggregometry assay. In kind it is functional. In a few lines:
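Human platelet-rich plasma incubated with compound, aggregation induced by 3 µM ADP and read by light transmission aggregometry; IC₅₀ derived from concentration–response curve.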

The test system of series [8] is Liver microsome. Description: Metabolic stability assay in rat liver microsomes assessed as parent drug disappearance at 1 uM after 20 mins by HPLC and mass spectrometry method. In kind it is ADME.
Another series deals with Cytochrome P450 2D6 (Homo sapiens, UniProt P10635). As to the kind of experiment: Inhibition of CYP2D6 in human liver microsomes assessed as reduction in dextromethorphan-O demethylation. In kind it is ADME.
Chain of Cytochrome P450 2D6 (P10635 whole entry): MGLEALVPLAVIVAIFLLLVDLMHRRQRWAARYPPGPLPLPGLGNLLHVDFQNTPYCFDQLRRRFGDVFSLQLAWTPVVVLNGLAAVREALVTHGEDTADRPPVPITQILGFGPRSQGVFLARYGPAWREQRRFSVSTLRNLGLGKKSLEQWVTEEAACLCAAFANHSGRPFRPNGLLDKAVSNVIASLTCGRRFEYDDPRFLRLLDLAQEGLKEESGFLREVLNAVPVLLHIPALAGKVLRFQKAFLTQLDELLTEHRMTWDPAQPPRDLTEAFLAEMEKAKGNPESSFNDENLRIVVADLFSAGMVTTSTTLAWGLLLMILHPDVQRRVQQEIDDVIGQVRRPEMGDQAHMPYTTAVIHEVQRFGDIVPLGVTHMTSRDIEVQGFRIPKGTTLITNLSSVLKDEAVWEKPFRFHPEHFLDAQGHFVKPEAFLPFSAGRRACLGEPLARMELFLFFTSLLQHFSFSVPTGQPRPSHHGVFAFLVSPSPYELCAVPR
The target in series [9] is Voltage-gated inwardly rectifying potassium channel KCNH2 (Homo sapiens, UniProt Q12809). Description: Inhibition of human ERG expressed in HEK cells by patch-clamp assay. It counts as cell-based. The following applies: hek293. (Patch clamp records ionic current or voltage across a cell membrane.)
Chain of Voltage-gated inwardly rectifying potassium channel KCNH2 (Q12809 whole entry): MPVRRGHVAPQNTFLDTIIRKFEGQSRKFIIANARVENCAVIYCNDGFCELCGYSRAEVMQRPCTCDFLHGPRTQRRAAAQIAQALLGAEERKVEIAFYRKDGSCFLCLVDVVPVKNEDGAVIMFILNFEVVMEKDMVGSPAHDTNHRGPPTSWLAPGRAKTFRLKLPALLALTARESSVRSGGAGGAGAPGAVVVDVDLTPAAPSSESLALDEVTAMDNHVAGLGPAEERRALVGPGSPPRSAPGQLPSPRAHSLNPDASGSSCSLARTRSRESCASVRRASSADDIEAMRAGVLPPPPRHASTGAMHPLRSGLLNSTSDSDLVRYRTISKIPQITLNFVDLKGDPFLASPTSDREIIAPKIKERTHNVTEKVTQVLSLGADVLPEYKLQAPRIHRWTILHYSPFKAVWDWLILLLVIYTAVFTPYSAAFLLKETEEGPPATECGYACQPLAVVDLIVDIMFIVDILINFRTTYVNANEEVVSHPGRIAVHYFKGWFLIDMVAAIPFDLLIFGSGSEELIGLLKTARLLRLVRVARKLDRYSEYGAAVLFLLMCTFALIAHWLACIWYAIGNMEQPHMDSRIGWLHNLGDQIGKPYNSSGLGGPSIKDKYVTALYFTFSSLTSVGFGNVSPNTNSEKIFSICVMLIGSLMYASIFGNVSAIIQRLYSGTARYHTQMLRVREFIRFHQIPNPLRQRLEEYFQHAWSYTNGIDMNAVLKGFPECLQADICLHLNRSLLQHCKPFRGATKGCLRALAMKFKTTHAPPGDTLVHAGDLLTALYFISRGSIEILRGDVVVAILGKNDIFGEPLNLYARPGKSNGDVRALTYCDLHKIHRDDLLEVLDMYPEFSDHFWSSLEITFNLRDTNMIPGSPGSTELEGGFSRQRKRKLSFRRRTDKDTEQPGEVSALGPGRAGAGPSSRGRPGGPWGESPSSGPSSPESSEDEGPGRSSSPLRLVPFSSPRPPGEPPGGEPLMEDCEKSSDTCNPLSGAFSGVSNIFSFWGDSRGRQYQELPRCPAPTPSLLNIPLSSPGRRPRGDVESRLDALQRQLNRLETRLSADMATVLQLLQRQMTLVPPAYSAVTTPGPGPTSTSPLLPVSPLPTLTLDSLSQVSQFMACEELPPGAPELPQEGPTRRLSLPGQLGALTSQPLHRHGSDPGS
Series [10] concerns the target T1, Cytochrome P450 3A4 (Homo sapiens, UniProt P08684). Description: Inhibition of CYP3A4 in human liver microsomes assessed as reduction in midazolam 1'-hydroxylation. It counts as ADME.
For series [11], the target named is T1, Cytochrome P450 3A4. As to the kind of experiment: Inhibition of CYP3A4 in human liver microsomes assessed as reduction in testosterone 6beta-hydroxylation. In kind it is ADME.
A short description of series [12]: Protein binding in human plasma. In kind it is ADME, cell-free. The note with it: read-out: PPB (converted).

T1 sequence (P08684 whole entry): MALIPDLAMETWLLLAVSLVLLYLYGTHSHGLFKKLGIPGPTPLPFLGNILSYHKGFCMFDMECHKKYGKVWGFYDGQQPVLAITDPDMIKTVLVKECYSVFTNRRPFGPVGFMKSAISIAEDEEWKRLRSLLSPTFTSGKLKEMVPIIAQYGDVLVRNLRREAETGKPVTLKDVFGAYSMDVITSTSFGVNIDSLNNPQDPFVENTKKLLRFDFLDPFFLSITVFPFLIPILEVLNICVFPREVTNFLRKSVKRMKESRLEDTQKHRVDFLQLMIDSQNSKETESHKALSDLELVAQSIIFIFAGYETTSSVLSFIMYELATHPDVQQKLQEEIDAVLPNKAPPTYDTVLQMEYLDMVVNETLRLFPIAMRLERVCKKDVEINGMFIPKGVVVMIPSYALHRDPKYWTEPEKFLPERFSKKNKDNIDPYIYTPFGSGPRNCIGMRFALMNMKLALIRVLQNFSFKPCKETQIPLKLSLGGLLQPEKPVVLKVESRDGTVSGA
Chain of P2Y purinoceptor 12 (Q9H244 whole entry): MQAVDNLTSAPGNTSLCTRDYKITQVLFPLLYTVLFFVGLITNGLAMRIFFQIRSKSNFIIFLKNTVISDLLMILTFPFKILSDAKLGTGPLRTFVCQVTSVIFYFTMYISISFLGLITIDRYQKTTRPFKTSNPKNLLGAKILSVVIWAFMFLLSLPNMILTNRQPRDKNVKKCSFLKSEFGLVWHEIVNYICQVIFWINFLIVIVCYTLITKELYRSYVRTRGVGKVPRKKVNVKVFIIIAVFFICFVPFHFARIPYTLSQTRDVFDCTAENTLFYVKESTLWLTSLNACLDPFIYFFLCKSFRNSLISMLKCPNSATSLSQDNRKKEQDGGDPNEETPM

For the molecule `CCOC(=O)N1CCN(C(=O)[C@H](CCC(=O)O)NC(=O)c2cc(C(C)(C)C)nc(-c3ccccc3)n2)CC1`, the IC50 (usually the concentration needed to halve the response being measured) at P2Y purinoceptor 12 was 36 nM; in the series on Platelet [7] (Homo sapiens, Platelet, Plasma) it was 2050 nM. Further, the solubility entry in [1] and in series [5] was “soluble” throughout. The Stability result in the series on Liver microsome [2] and in the series with Liver microsome [8] was “Stable” each time. Besides, the Activity in the series on Platelet [3] is given as over 60%; in the series on Platelet [6], over 30%. The “inhibition (INH)” value (on Cytochrome P450 2C9; at Cytochrome P450 2D6; in series [9]; on Cytochrome P450 3A4 [10]; on Cytochrome P450 3A4 [11]) was “Not Active” each time. For the same molecule, the “Ratio IC50” value in series [4] is listed as 57.
In the case of `CCOC(=O)N1CCN(C(=O)[C@H](CCC(=O)O)NC(=O)c2cc(C(C)C)nc(-c3ccccc3)n2)CC1`, the IC50 at P2Y purinoceptor 12 came out at 52 nM; in the series with Platelet [7] (Homo sapiens, Platelet, Plasma), 1140 nM. The solubility entry in series [1] and in series [5] was “soluble” each time. Besides, the Stability entry with Liver microsome [2] and in the series on Liver microsome [8] was “Stable” each time. In addition, the Activity in the series with Platelet [3] was over 60%; in the series on Platelet [6], over 30%. In addition, the “inhibition (INH)” value (at Cytochrome P450 2C9; at Cytochrome P450 2D6; in series [9]; at Cytochrome P450 3A4 [10]; on Cytochrome P450 3A4 [11]) was “Not Active” in each case. Further, in [4], the “Ratio IC50” value is 22.
With `CCOC(=O)N1CCN(C(=O)[C@H](CCC(=O)O)NC(=O)c2cc(NC(=O)c3ccccc3)nc(-c3ccccc3)n2)CC1`, on P2Y purinoceptor 12, the IC50 was 178 nM. The solubility entry in [1] and in [5] was “soluble” each time. Also, the Stability entry in the series with Liver microsome [2] and in the series on Liver microsome [8] was “Stable” in each case. Further, the results for the Activity in the series on Platelet [3] and in the series with Platelet [6] were over 60% and over 30%, respectively. The “inhibition (INH)” value (at Cytochrome P450 2C9; at Cytochrome P450 2D6; in [9]; on Cytochrome P450 3A4 [10]; on Cytochrome P450 3A4 [11]) was “Not Active” throughout.
For the molecule `CCOC(=O)N1CCN(C(=O)[C@H](CCC(=O)O)NC(=O)c2cc(-c3ccsc3)nc(-c3ccccc3)n2)CC1`, on P2Y purinoceptor 12, the IC50 worked out at 11 nM. For the same molecule, the solubility entry in series [1] and in series [5] was “soluble” throughout. Moreover, the Stability result in the series with Liver microsome [2] and with Liver microsome [8] was “Stable” each time. The Activity with Platelet [3] is over 60%; with Platelet [6], over 30%. Moreover, the “inhibition (INH)” value (at Cytochrome P450 2C9; at Cytochrome P450 2D6; in [9]; on Cytochrome P450 3A4 [10]; at Cytochrome P450 3A4 [11]) was “Not Active” in each case.
Consider `CCOC(=O)N1CCN(C(=O)[C@H](CCC(=O)O)NC(=O)c2cc([C@H]3C[C@@H]3COC)nc(-c3ccccc3)n2)CC1`, for which the IC50 on P2Y purinoceptor 12 stood at 15 nM; in the series on Platelet [7] (platelet), 87 nM. The “Ratio IC50” value in series [4] is on record as 5.8. The fraction unbound in series [12] is 0.034.
`CCOC(=O)N1CCN(C(=O)[C@H](CCC(=O)O)NC(=O)c2cc(-c3ccncc3)nc(-c3ccccc3)n2)CC1`: on P2Y purinoceptor 12, the IC50 amounted to 53 nM. Moreover, the solubility result in series [1] and in series [5] was “soluble” in each case. In addition, the Stability result in the series on Liver microsome [2] and in the series with Liver microsome [8] was “Stable” in each case. The values for the Activity in the series with Platelet [3] and in the series with Platelet [6] were over 60% and over 30%, respectively. Further, the “inhibition (INH)” value (on Cytochrome P450 2C9; on Cytochrome P450 2D6; in series [9]; at Cytochrome P450 3A4 [10]; on Cytochrome P450 3A4 [11]) was “Not Active” throughout.
`CCOC(=O)N1CCN(C(=O)[C@H](CCC(=O)O)NC(=O)c2cc(-c3ccccc3)nc(-c3ccccc3)n2)CC1`: on P2Y purinoceptor 12, the IC50 came to 64 nM. The solubility result in series [1] and in [5] was “soluble” each time. For the same molecule, the Stability entry with Liver microsome [2] and in the series with Liver microsome [8] was “Stable” throughout. For the same molecule, the Activity in the series on Platelet [3] is given as over 60%; in the series with Platelet [6] it was over 30%. Also, the “inhibition (INH)” value (at Cytochrome P450 2C9; at Cytochrome P450 2D6; in [9]; on Cytochrome P450 3A4 [10]; on Cytochrome P450 3A4 [11]) was “Not Active” in each case.
In the case of `CCOC(=O)N1CCN(C(=O)[C@H](CCC(=O)O)NC(=O)c2cc(NCCC(=O)O)nc(-c3ccccc3)n2)CC1`, the IC50 at P2Y purinoceptor 12 was 198 nM. The solubility entry in series [1] and in series [5] was “soluble” in each case. Further, the Stability entry in the series with Liver microsome [2] and with Liver microsome [8] was “Stable” each time. Also, the Activity is listed as over 60% in the series on Platelet [3] and over 30% in the series with Platelet [6]. For the same molecule, the “inhibition (INH)” value (on Cytochrome P450 2C9; at Cytochrome P450 2D6; in series [9]; on Cytochrome P450 3A4 [10]; at Cytochrome P450 3A4 [11]) was “Not Active” throughout.
On to `CCOC(=O)N1CCN(C(=O)[C@H](CCC(=O)O)NC(=O)c2cc(NS(=O)(=O)CC)nc(-c3ccccc3)n2)CC1`, for which, at P2Y purinoceptor 12, the IC50 was determined as 142 nM. Also, the solubility result in series [1] and in series [5] was “soluble” in each case. Further, the Stability result in the series on Liver microsome [2] and in the series on Liver microsome [8] was “Stable” in each case. Moreover, the Activity is recorded as over 60% in the series on Platelet [3] and over 30% in the series on Platelet [6]. The “inhibition (INH)” value (at Cytochrome P450 2C9; at Cytochrome P450 2D6; in series [9]; at Cytochrome P450 3A4 [10]; at Cytochrome P450 3A4 [11]) was “Not Active” each time.
Take `CCOC(=O)N1CCN(C(=O)[C@H](CCC(=O)O)NC(=O)c2cc(NC(=O)C3CCCCC3)nc(-c3ccccc3)n2)CC1`: the IC50 at P2Y purinoceptor 12 worked out at 219 nM. Also, the solubility entry in series [1] and in [5] was “soluble” each time. The Stability entry in the series with Liver microsome [2] and in the series on Liver microsome [8] was “Stable” throughout. Further, the Activity is over 60% with Platelet [3] and over 30% in the series on Platelet [6]. For the same molecule, the “inhibition (INH)” value (on Cytochrome P450 2C9; on Cytochrome P450 2D6; in [9]; at Cytochrome P450 3A4 [10]; at Cytochrome P450 3A4 [11]) was “Not Active” in each case.
As for `CCOC(=O)N1CCN(C(=O)[C@H](CCC(=O)O)NC(=O)c2cc(NCc3ccccc3)nc(-c3ccccc3)n2)CC1`, on P2Y purinoceptor 12, the half-inhibitory concentration (IC50) is 122 nM. For the same molecule, the solubility entry in series [1] and in [5] was “soluble” in each case. Moreover, the Stability entry in the series on Liver microsome [2] and with Liver microsome [8] was “Stable” each time. Moreover, the Activity is reported as over 60% in the series on Platelet [3] and over 30% with Platelet [6]. For the same molecule, the “inhibition (INH)” value (at Cytochrome P450 2C9; on Cytochrome P450 2D6; in series [9]; at Cytochrome P450 3A4 [10]; at Cytochrome P450 3A4 [11]) was “Not Active” in each case.
In the case of `CCOC(=O)N1CCN(C(=O)[C@H](CCC(=O)O)NC(=O)c2cc(-c3cn[nH]c3)nc(-c3ccccc3)n2)CC1`, the solubility entry in series [1] and in series [5] was “soluble” throughout. For the same molecule, the Stability entry in the series on Liver microsome [2] and with Liver microsome [8] was “Stable” throughout. Also, the figures for the Activity in the series on Platelet [3] and in the series with Platelet [6] were over 60% and over 30%, respectively. In addition, the “inhibition (INH)” value (on Cytochrome P450 2C9; on Cytochrome P450 2D6; in series [9]; at Cytochrome P450 3A4 [10]; on Cytochrome P450 3A4 [11]) was “Not Active” throughout.
Consider `CCOC(=O)N1CCN(C(=O)[C@H](CCC(=O)O)NC(=O)c2cc(Nc3ccccc3)nc(-c3ccccc3)n2)CC1`, for which, at P2Y purinoceptor 12, the IC50 turned out to be 177 nM. Further, the solubility entry in series [1] and in [5] was “soluble” in each case. Further, the Stability result with Liver microsome [2] and with Liver microsome [8] was “Stable” in each case. Besides, the Activity in the series with Platelet [3] is recorded as over 60%; in the series with Platelet [6], over 30%. The “inhibition (INH)” value (at Cytochrome P450 2C9; at Cytochrome P450 2D6; in series [9]; at Cytochrome P450 3A4 [10]; at Cytochrome P450 3A4 [11]) was “Not Active” in each case.
